Where two headings read alike, the source gives them in different places. One block for each molecule: values may come before it.
What was measured:
HEP3B cells [1] = assay: Cell proliferation assay; format: cell-based, human; conditions: 72 h
Method in brief: (§1)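 Seeding was 5 × 10^3 cells per well in 96-well plates: HEP3B in DMEM, HUH7 and HEPG2 in RPMI1640, all with 10% FBS at 37 °C under 5% CO2. Cells received 10 doses of test compound in 3-fold serial dilution for 72 h. Viability was read by CellTiter-Glo luminescence.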

HUH7 cells [2] = assay: Cell proliferation assay; format: cell-based, human
Method in brief: as §1

HEPG2 cells = assay: Cell proliferation assay; format: cell-based, human; conditions: FGFR4 overexpression, HCC
Method in brief: as §1

AN3-CA cells = assay: Cell proliferation assay; format: cell-based; conditions: 72 h
HUH7 cells [3] = assay: Invasion assay; format: cell-based, human; conditions: low concentrations
Method in brief: (§2)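 Cells (HUH7 in RPMI1640, HEP3B in DMEM) were serum-starved for 12 h. They were then seeded at 5.0 × 10^4 cells per chamber into 8 μm ECMatrix-coated transwell chambers (QCM collagen invasion kit). Test compound was added and chambers were incubated at 37 °C under 5% CO2. Invaded cells were stained with 0.005% crystal violet in PBS.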

SK-HEP1 cells [4] = assay: Cell cycle analysis; format: cell-based; conditions: 18 h
FGFR4 WT = FGFR4 WT (Homo sapiens, UniProt P22455); assay: Radiometric biochemical kinase assay
FGFR4 WT, sequence (P22455 22-802): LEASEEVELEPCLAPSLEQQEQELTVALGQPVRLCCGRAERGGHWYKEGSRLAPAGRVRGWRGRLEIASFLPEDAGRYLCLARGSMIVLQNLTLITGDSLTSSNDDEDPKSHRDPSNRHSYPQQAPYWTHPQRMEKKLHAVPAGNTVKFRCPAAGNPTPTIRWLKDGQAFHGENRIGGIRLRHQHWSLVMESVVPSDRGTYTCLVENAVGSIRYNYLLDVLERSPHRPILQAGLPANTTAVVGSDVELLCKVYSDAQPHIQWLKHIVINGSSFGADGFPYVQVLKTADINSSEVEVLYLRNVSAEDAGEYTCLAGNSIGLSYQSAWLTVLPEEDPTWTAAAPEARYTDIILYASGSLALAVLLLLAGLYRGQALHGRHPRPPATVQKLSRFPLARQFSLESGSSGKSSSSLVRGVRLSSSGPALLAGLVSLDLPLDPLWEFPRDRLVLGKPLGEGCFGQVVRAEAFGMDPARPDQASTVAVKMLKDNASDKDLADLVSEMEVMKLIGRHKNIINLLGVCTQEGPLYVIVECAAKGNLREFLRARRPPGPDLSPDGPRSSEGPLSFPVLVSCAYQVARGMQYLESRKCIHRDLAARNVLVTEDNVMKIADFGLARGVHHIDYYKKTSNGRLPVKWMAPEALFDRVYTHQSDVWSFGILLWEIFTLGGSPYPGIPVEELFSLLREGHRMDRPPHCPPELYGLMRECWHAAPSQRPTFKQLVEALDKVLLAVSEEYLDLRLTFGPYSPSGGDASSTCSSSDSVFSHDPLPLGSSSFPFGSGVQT

HEP3B cells [5] = assay: Apoptosis assay; format: cell-based, human; conditions: 24 h
Method in brief: (§3)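 Cells (1 × 10^5) were treated with test compound for 24 h, then harvested and stained with Alexa Fluor 488 annexin V and propidium iodide per kit instructions, and analysed by flow cytometry. Culture: HEP3B and SK-HEP1 in DMEM, HUH7 in RPMI1640, each with 10% FBS and antibiotic-antimycotic, at 37 °C under 5% CO2.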

HEP3B cells [6] = assay: Invasion assay; format: cell-based, human; conditions: low concentrations
Method in brief: as §2

HUH7 cells [7] = assay: Cell cycle analysis; format: cell-based, human; conditions: 18 h
Method in brief: (§4)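 Cells seeded at 1 × 10^5 on 60 mm plates and exposed to test compound for 18 h. They were then fixed in 70% ethanol and resuspended in PBS containing 50 μg/mL propidium iodide. DNA content was measured by flow cytometry to give the cell cycle phase distribution.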

FGFR1 V561M = FGFR1 V561M (Homo sapiens, UniProt P11362, V561M); assay: Radiometric biochemical kinase assay; conditions: ATP 10 µM
FGFR1 V561M, sequence (P11362 22-822 V561M): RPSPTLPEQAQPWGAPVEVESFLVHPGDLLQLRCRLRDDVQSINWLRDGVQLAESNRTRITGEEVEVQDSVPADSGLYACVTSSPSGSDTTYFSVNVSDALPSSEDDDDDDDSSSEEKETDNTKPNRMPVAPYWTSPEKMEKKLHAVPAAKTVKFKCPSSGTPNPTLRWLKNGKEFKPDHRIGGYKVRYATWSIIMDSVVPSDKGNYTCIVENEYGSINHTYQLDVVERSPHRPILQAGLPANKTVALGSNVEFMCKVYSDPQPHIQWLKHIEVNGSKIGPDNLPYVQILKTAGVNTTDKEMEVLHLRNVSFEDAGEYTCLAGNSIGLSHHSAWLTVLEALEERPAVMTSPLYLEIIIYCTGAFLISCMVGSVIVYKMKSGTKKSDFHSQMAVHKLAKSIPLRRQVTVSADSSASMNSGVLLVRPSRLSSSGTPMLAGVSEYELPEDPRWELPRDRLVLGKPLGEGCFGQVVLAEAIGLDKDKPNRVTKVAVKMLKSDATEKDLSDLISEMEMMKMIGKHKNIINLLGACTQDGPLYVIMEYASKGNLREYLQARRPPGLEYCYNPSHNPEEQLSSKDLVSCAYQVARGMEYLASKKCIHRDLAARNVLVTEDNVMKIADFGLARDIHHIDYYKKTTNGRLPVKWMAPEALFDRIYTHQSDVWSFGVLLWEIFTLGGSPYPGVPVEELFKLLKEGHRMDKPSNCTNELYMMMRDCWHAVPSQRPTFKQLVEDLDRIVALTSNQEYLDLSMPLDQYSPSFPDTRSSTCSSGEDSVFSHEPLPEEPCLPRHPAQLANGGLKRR

SK-HEP1 cells [8] = assay: Soft agar anchorage-independent growth assay; format: cell-based; conditions: 5 µM, 3 weeks
Method in brief: (§5)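 The base layer was 0.5% agar in DMEM in 6-well plates. Cells were suspended in 2× DMEM with 0.7% agar (0.35% agar per legend) at 5 × 10^3 cells per well and overlaid with medium containing test compound. Plates were incubated for 3 weeks at 37 °C under 5% CO2. Colonies were stained with iodonitrotetrazolium chloride in PBS and imaged.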

HEP3B cells [9] = assay: Cell cycle analysis; format: cell-based, human; conditions: 18 h
Method in brief: as §4

FGFR1 WT = FGFR1 WT (Homo sapiens, UniProt P11362); assay: Radiometric biochemical kinase assay; conditions: ATP 10 µM
FGFR1 WT, sequence (P11362 22-822): as the sequence (P11362 22-822 V561M) above, with M540V counted along it

KMS-11 cells = assay: Cell proliferation assay; format: cell-based
HUH7 cells [10] = assay: Soft agar anchorage-independent growth assay; format: cell-based, human; conditions: GNF-7 0.1 or 0.5 µM, SIJ1263 0.01 or 0.05 µM, 3 weeks
Method in brief: as §5

HUH7 cells [11] = assay: Scratch wound healing migration assay; format: cell-based, human; conditions: GNF-7 0.01 or 0.05 μM, SIJ1263 0.002 or 0.005 μM, PD173074 0.1 μM, 36 h
SK-HEP1 cells [12] = assay: Apoptosis assay; format: cell-based; conditions: 24 h
Method in brief: as §3

[13] = test system: phosphorylation of FGFR and downstream molecules (PLCγ, FRS2α, AKT, ERK1/2) in HUH7 cells; assay: Western blot of FGFR signaling; format: cell-based, human; conditions: dose-dependent
Method in brief: (§6)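 After SDS-PAGE, proteins were transferred to nitrocellulose and blocked in 5% milk in TBS-T. Rabbit antibodies (FGFR4, pFGFR, pERK, pFRS2α, pPLCγ, β-actin) were applied overnight at 4 °C, then secondary for 1 h. Detection was by ECL with densitometry.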

FGFR2 N549H = FGFR2 N549H (Homo sapiens, UniProt P21802, N549H); assay: Radiometric biochemical kinase assay; conditions: ATP 10 µM
FGFR2 N549H, sequence (P21802 22-821 N549H): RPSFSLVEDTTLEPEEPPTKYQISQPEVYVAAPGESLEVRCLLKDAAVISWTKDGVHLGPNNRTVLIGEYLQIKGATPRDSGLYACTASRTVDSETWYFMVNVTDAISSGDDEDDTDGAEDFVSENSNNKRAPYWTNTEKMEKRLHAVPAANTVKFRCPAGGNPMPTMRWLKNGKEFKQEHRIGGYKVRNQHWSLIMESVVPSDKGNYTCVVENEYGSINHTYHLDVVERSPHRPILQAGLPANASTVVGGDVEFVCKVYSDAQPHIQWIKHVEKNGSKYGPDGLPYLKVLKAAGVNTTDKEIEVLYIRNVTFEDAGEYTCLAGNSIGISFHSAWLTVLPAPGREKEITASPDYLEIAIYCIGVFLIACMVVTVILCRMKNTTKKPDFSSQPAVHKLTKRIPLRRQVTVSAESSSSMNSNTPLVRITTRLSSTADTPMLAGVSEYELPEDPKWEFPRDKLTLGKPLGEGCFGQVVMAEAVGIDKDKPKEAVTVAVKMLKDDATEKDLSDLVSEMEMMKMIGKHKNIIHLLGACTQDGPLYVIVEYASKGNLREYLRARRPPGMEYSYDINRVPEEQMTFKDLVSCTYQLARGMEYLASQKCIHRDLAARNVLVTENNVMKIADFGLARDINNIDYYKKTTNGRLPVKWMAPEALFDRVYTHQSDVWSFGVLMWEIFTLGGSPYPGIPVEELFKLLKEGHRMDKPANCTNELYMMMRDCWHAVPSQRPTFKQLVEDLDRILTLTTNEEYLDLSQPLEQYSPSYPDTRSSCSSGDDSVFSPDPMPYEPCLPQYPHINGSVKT

J82 cells = assay: Cell proliferation assay; format: cell-based
[14] = test system: phosphorylation of FGFR and downstream molecules (PLCγ, FRS2α, AKT, ERK1/2) in HEP3B cells; assay: Western blot of FGFR signaling; format: cell-based, human; conditions: dose-dependent
Method in brief: as §6

HEP3B cells [15] = assay: Scratch wound healing migration assay; format: cell-based, human; conditions: GNF-7 0.01 or 0.05 μM, SIJ1263 0.002 or 0.005 μM, PD173074 0.1 μM
HEP3B cells [16] = assay: Soft agar anchorage-independent growth assay; format: cell-based, human; conditions: GNF-7 0.1 or 0.5 µM, SIJ1263 0.01 or 0.05 µM, 3 weeks
Method in brief: as §5

HUH7 cells [17] = assay: Apoptosis assay; format: cell-based, human; conditions: 24 h
Method in brief: as §3

FGFR2 WT = FGFR2 WT (Homo sapiens, UniProt P21802); assay: Radiometric biochemical kinase assay; conditions: ATP 10 µM
FGFR2 WT, sequence (P21802 22-821): as the sequence (P21802 22-821 N549H) above, with H528N counted along it

MDA-MB-453 cells = assay: Cell proliferation assay; format: cell-based
Method in brief: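 MDA-MB-453 cells (DMEM, 10% FBS, 37 °C, 5% CO2) were plated at 5 × 10^3 per well in 96-well plates. Test compound was added at 10 doses in 3-fold serial dilution for 72 h. Viability was read by CellTiter-Glo luminescence, and GI50 was derived from the dose-response curves.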

SMILES: Cc1ccc(Nc2ncc3c(n2)N(C)C(=O)N(c2cc(NC(=O)c4cccc(C(F)(F)F)c4)ccc2C)C3)cn1 [GNF-7]
GI50 (AN3-CA cells; FGFR2 N549K/K310R, endometrium): 17 nM
effect on invasion (HUH7 cells [3]): remarkably attenuate invasion
induction of G0/G1 phase cell cycle arrest (SK-HEP1 cells [4]): little effects
IC50 (FGFR4 WT; FGFR4 WT, radiometric, ATP 10 µM): 4 nM
IC50 (FGFR4 WT; read-out: IC50 against FGFR4, wtFGFR4): 4.17 nM
GI50 (HEP3B cells [1]; HEP3B, FGFR4 overexpression, HCC): 373 ± 150 nM
apoptosis induction (HEP3B cells [5]): inducing apoptosis
effect on invasion (HEP3B cells [6]): remarkably attenuate invasion
cell cycle distribution (HUH7 cells [7]): induce G0/G1 phase cell cycle arrest with decrease in the S phase
GI50 (HUH7 cells [2]; HUH7, FGFR4 overexpression, HCC, 72 h): 60 ± 10 nM
IC50 (FGFR1 V561M): 7540 nM
block of colony formation (SK-HEP1 cells [8]): 11%
cell cycle distribution (HEP3B cells [9]): induce G0/G1 phase cell cycle arrest with decrease in the S phase
IC50 (FGFR1 WT): 11 nM
GI50 (KMS-11 cells; KMS-11, FGFR3 Y373C, myeloma, 72 h): 15 nM
suppression of colony-formation (HUH7 cells [10]): almost completely
wound healing (migration) (HUH7 cells [11]): substantially reduced
apoptosis induction (SK-HEP1 cells [12]): little effects
phosphorylation of FGFR and downstream signaling molecules [13]: inhibiting significantly phosphorylation
GI50 (HEPG2 cells; 72 h): 366 ± 70 nM
IC50 (FGFR2 N549H): 7 nM
GI50 (J82 cells; J82, FGFR3 K652E, urinary bladder, 72 h): 50 ± 10 nM
phosphorylation of FGFR and downstream signaling molecules [14]: inhibiting significantly phosphorylation
wound healing (migration) (HEP3B cells [15]): substantially reduced
suppression of colony-formation (HEP3B cells [16]): almost completely
apoptosis induction (HUH7 cells [17]): inducing apoptosis
IC50 (FGFR2 WT): 20 nM
GI50 (MDA-MB-453 cells; MDA-MB-453, FGFR4 overexpression, breast cancer, 72 h): 443 ± 70 nM

SMILES: C=CC(=O)Nc1cccc(C)c1Nc1ncc2cc(-c3c(Cl)c(OC)cc(OC)c3Cl)ccc2n1 [BLU9931]
GI50 (AN3-CA cells; Homo sapiens): 9200 ± 450 nM
GI50 (HEP3B cells [1]; Homo sapiens, Hep3B): 4220 ± 1030 nM
GI50 (HUH7 cells [2]; Homo sapiens, Huh-7, 72 h): 715 ± 100 nM
GI50 (KMS-11 cells; Homo sapiens, KMS-11, 72 h): 541 ± 10 nM
GI50 (J82 cells; Homo sapiens, J82, 72 h): 5870 ± 580 nM
GI50 (MDA-MB-453 cells; Homo sapiens, MDA-MB-453, 72 h): 2150 ± 380 nM

More lines, in order of falling GI50 (HEP3B cells [1]; Homo sapiens, Hep3B), values ahead:

GI50 (HEP3B cells [1]; Homo sapiens, Hep3B): 5420 ± 1120 nM
GI50 (HUH7 cells [2]; Homo sapiens, Huh-7, 72 h): 9590 ± 2060 nM
GI50 (HEPG2 cells; Homo sapiens, HepG2, 72 h): 8560 ± 1450 nM
SMILES: CNC(=O)c1cc(Oc2ccc(NC(=O)Nc3ccc(Cl)c(C(F)(F)F)c3)cc2)ccn1 [sorafenib]

IC50 (FGFR4 WT): 97 nM
GI50 (HEP3B cells [1]; Homo sapiens, Hep3B): 2500 ± 490 nM
GI50 (HUH7 cells [2]; Homo sapiens, Huh-7, 72 h): 598 ± 240 nM
GI50 (HEPG2 cells; 72 h): 13400 ± 3600 nM
GI50 (HEPG2 cells; Homo sapiens, HepG2, 72 h): > 10000 nM
GI50 (MDA-MB-453 cells; Homo sapiens, MDA-MB-453, 72 h): > 10000 nM
SMILES: CCN(CC)CCCCNc1ncc2cc(-c3cc(OC)cc(OC)c3)c(NC(=O)NC(C)(C)C)nc2n1 [PD173074]
GI50 (AN3-CA cells; Homo sapiens): 973 ± 2550 nM
effect on invasion (HUH7 cells [3]): little effect on invasion capability
effect on invasion (HEP3B cells [6]): little effect on invasion capability
GI50 (KMS-11 cells; Homo sapiens, KMS-11, 72 h): 64 ± 20 nM
wound healing (migration) (HUH7 cells [11]): moderately reduced the wound healing
GI50 (J82 cells; Homo sapiens, J82, 72 h): 975 ± 450 nM
wound healing (migration) (HEP3B cells [15]): moderately reduced the wound healing

GI50 (HEP3B cells [1]; Homo sapiens, Hep3B): 1370 ± 140 nM
GI50 (HUH7 cells [2]; Homo sapiens, Huh-7, 72 h): 157 ± 120 nM
GI50 (HEPG2 cells; Homo sapiens, HepG2, 72 h): 5370 ± 1100 nM
GI50 (MDA-MB-453 cells; Homo sapiens, MDA-MB-453, 72 h): 2640 ± 280 nM
SMILES: CCN1CCN(c2ccc(Nc3cc(N(C)C(=O)Nc4c(Cl)c(OC)cc(OC)c4Cl)ncn3)cc2)CC1 [BGJ398, 3-(2,6-dichloro-3,5-dimethoxy-phenyl)-1-{6-[4-(4-ethyl-piperazin-1-yl)-phenylamino]-pyrimidin-4-yl}-1-methyl-urea]
GI50 (AN3-CA cells; Homo sapiens): 57 ± 10 nM
GI50 (KMS-11 cells; Homo sapiens, KMS-11, 72 h): 143 ± 100 nM
GI50 (J82 cells; Homo sapiens, J82, 72 h): 2840 ± 1570 nM
